Assay results as given in ChEMBL document CHEMBL2331221, “Potent elastase inhibitors from cyanobacteria: structural basis and mechanisms mediating cytoprotective and anti-inflammatory effects in bronchial epithelial cells” (J Med Chem, 2013).
The source made the active and inactive calls.

Columns and labels:
[1] = target: Plasminogen (Homo sapiens) (UniProt P00747); test: Inhibition of Plasmin (unknown origin) using H-D-CHA -Ala-Arg-AMC.2AcOH substrate assessed as residual activity at 10 uM incubated for 15 mins prior to substrate addition measured for 2 hrs
Chain of Plasminogen (Homo sapiens) (P00747 97-580 limits assumed): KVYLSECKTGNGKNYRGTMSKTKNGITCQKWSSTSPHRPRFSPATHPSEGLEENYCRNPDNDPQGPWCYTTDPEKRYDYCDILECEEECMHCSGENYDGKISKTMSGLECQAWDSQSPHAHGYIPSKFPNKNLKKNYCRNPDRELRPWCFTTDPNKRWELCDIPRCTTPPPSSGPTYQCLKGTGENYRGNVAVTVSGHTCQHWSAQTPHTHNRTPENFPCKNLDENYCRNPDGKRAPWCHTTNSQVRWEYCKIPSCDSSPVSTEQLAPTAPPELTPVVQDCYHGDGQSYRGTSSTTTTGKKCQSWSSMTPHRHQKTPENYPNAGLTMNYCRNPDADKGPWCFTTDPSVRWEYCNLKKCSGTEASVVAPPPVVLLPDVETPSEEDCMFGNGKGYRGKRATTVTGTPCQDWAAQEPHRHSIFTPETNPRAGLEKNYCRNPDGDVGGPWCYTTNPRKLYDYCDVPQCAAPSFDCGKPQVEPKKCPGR
Chain of Plasminogen (Homo sapiens) (P00747 581-810 limits assumed): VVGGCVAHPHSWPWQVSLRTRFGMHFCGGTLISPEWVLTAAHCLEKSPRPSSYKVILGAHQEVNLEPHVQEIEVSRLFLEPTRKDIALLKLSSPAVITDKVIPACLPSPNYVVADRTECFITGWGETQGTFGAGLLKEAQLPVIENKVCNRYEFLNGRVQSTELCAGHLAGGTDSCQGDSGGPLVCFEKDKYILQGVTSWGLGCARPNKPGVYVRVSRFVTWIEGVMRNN
Procedure, shortened: (§1)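 Protease panel screen: enzyme and inhibitor preincubated 15 min in reaction buffer, then substrate added; reaction followed for 2 h and the initial linear part of the progress curve used for activity. Enzyme, substrate, buffer and detection details are given only in a supporting table.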

[2] = system: Hepacivirus hominis; test: Inhibition of Hepatitis C virus NS3/4A protease using Anaspec EnzoLyte substrate assessed as residual activity at 10 uM incubated for 15 mins prior to substrate addition measured for 2 hrs
Procedure, shortened: (§2)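 Protease panel screen: enzyme and test inhibitor preincubated 15 min in the enzyme's reaction buffer, then substrate added. Reaction followed for 2 h, and activity was taken from the initial linear portion of the progress-curve slope. Enzyme, substrate, buffer and detection conditions for each target are given only in the paper's supporting table.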

[3] = target: Granzyme B (Homo sapiens) (UniProt P10144); test: Inhibition of Granzyme B (unknown origin) using Ac-IEPD-AMC substrate assessed as residual activity at 10 uM incubated for 15 mins prior to substrate addition measured for 2 hrs; procedure, shortened: as §2
[4] = target: Chymase (Homo sapiens) (UniProt P23946); test: Inhibition of Chymase (unknown origin) using Suc-AAPF-AMC substrate assessed as residual activity at 10 uM incubated for 15 mins prior to substrate addition measured for 2 hrs; procedure, shortened: as §2
Chain of Chymase (Homo sapiens) (P23946 whole entry): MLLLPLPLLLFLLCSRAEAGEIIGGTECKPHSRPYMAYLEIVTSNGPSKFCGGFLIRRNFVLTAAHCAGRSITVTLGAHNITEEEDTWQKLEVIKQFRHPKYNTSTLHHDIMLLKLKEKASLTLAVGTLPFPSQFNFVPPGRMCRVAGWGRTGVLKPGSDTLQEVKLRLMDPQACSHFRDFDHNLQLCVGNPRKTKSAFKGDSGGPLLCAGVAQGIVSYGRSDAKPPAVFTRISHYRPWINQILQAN

[5] = target: Cathepsin G (Homo sapiens) (UniProt P08311); test: Inhibition of Cathepsin G (unknown origin) using Suc-AAPF-AMC substrate assessed as residual activity at 10 uM incubated for 15 mins prior to substrate addition measured for 2 hrs; procedure, shortened: as §2
[6] = target: Dipeptidyl peptidase 9 (Homo sapiens) (UniProt Q86TI2); test: Inhibition of DPP9 (unknown origin) using H-GP-AMC substrate assessed as residual activity at 10 uM incubated for 15 mins prior to substrate addition measured for 2 hrs; procedure, shortened: as §2
Chain of Dipeptidyl peptidase 9 (Homo sapiens) (Q86TI2 2-863 limits assumed): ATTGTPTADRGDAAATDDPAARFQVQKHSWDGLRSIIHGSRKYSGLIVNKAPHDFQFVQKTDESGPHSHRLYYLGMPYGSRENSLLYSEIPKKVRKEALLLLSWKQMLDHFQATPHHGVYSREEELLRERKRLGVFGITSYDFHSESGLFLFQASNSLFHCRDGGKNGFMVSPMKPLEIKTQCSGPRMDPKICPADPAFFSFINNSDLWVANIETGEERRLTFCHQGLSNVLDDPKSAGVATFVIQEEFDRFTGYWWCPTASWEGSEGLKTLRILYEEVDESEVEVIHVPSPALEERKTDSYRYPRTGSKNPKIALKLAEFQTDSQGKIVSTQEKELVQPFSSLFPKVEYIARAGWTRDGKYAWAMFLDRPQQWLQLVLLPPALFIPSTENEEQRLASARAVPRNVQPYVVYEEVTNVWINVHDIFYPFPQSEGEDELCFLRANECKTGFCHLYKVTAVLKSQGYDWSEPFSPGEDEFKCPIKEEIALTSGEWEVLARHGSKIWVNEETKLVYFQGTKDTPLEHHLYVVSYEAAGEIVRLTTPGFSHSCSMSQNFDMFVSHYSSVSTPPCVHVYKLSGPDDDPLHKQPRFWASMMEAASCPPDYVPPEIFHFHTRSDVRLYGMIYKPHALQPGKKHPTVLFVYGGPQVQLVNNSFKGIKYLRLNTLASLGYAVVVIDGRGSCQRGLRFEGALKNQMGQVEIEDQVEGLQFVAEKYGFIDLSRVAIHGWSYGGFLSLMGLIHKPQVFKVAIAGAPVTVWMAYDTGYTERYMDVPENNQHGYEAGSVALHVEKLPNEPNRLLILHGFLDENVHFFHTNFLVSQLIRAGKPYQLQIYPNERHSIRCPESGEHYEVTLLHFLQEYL

[7] = target: Dipeptidyl peptidase 8 (Homo sapiens) (UniProt Q6V1X1); test: Inhibition of DPP8 (unknown origin) using H-GP-AMC substrate assessed as residual activity at 10 uM incubated for 15 mins prior to substrate addition measured for 2 hrs; procedure, shortened: as §2
Chain of Dipeptidyl peptidase 8 (Homo sapiens) (Q6V1X1 whole entry, looked up): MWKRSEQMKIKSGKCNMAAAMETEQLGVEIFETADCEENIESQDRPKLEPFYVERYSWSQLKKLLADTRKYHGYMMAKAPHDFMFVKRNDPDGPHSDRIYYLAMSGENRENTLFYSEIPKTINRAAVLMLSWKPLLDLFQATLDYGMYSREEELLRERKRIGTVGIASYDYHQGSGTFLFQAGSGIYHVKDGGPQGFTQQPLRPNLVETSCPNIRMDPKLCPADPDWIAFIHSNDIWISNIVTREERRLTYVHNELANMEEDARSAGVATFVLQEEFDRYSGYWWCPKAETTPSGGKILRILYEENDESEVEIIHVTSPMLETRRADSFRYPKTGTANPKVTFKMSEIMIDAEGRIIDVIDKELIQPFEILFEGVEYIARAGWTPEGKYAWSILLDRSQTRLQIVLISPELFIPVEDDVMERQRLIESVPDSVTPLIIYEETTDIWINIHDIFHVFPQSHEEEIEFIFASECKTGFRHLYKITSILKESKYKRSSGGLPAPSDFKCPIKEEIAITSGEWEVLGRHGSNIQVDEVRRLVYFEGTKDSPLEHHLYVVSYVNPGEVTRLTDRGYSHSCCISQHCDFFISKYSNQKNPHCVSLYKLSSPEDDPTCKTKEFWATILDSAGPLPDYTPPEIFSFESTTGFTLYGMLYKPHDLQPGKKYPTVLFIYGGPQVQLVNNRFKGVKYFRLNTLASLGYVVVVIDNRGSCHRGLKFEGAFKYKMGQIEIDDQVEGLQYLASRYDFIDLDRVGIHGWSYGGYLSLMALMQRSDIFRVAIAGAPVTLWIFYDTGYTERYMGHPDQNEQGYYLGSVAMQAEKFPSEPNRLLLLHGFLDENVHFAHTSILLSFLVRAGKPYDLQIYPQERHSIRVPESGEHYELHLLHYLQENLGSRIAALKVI

[8] = target: Dipeptidyl peptidase 4 (Homo sapiens) (UniProt P27487); test: Inhibition of DPP4 (unknown origin) using H-GP-AMC substrate assessed as residual activity at 10 uM incubated for 15 mins prior to substrate addition measured for 2 hrs; procedure, shortened: as §2
[9] = target: Kallikrein-12 (Homo sapiens, UniProt Q9UKR0); test: Inhibition of Kallikrein-12 (unknown origin) using VPR-AMC substrate incubated for 15 mins prior to substrate addition measured for 2 hrs; procedure, shortened: as §2
[10] = Inhibition of Hepatitis C virus NS3/4A protease using Anaspec EnzoLyte substrate incubated for 15 mins prior to substrate addition measured for 2 hrs; design: species or system Hepacivirus hominis; procedure, shortened: as §2
[11] = target: Cathepsin G (Homo sapiens, UniProt P08311); test: Inhibition of Cathepsin G (unknown origin) using Suc-AAPF-AMC substrate incubated for 15 mins prior to substrate addition measured for 2 hrs; procedure, shortened: as §2
[12] = target: Cathepsin E (Homo sapiens) (UniProt P14091); test: Inhibition of Cathepsin E (unknown origin) using MCA-KPILFFRLK(Dnp)-D-R-NH2 substrate assessed as residual activity at 10 uM incubated for 15 mins prior to substrate addition measured for 2 hrs; procedure, shortened: as §2
[13] = target: Cathepsin D (Homo sapiens) (UniProt P07339); test: Inhibition of Cathepsin D (unknown origin) using MCA-KPILFFRLK(Dnp)-D-R-NH2 substrate assessed as residual activity at 10 uM incubated for 15 mins prior to substrate addition measured for 2 hrs; procedure, shortened: as §2
[14] = target: Disintegrin and metalloproteinase domain-containing protein 17 (Homo sapiens) (UniProt P78536); test: Inhibition of TACE (unknown origin) using MCA-PLAQAV-Dpa-RSSSR-NH2 substrate assessed as residual activity at 10 uM incubated for 15 mins prior to substrate addition measured for 2 hrs; procedure, shortened: as §1
Chain of Disintegrin and metalloproteinase domain-containing protein 17 (Homo sapiens) (P78536 whole entry, the tested form may be a part): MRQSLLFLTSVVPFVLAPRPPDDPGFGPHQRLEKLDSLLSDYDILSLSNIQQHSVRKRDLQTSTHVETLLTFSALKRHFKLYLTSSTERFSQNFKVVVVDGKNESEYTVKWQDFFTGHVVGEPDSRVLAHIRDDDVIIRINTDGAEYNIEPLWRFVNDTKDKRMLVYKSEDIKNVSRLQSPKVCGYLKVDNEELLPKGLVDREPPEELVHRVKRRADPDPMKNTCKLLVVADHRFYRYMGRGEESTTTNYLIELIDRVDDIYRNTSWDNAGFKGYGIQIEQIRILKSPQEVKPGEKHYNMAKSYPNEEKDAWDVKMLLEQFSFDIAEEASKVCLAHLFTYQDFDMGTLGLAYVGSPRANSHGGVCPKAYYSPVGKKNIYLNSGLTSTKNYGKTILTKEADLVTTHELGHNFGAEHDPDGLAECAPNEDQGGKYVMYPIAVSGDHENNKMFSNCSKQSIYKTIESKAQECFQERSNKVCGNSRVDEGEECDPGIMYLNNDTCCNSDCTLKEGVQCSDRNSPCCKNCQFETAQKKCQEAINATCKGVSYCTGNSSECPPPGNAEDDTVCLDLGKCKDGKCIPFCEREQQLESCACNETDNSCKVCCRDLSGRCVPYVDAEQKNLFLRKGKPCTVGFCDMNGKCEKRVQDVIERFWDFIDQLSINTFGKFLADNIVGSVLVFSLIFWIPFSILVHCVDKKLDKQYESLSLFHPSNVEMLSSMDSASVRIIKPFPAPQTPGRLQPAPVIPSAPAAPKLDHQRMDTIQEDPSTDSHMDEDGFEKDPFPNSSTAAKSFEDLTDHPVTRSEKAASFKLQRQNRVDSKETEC

[15] = target: Matrix metalloproteinase-14 (Homo sapiens) (UniProt P50281); test: Inhibition of MMP14 (unknown origin) using (5-FAM/QXLTM) FRET peptide substrate assessed as residual activity at 10 uM incubated for 15 mins prior to substrate addition measured for 2 hrs; procedure, shortened: as §2
[16] = target: Collagenase 3 (Homo sapiens) (UniProt P45452); test: Inhibition of MMP13 (unknown origin) using (5-FAM/QXLTM) FRET peptide substrate assessed as residual activity at 10 uM incubated for 15 mins prior to substrate addition measured for 2 hrs; procedure, shortened: as §2
[17] = target: Macrophage metalloelastase (Homo sapiens) (UniProt P39900); test: Inhibition of MMP12 (unknown origin) using (5-FAM/QXLTM) FRET peptide substrate assessed as residual activity at 10 uM incubated for 15 mins prior to substrate addition measured for 2 hrs; procedure, shortened: as §2
[18] = target: Matrix metalloproteinase-9 (Homo sapiens) (UniProt P14780); test: Inhibition of MMP9 (unknown origin) using (5-FAM/QXLTM) FRET peptide substrate assessed as residual activity at 10 uM incubated for 15 mins prior to substrate addition measured for 2 hrs; procedure, shortened: as §1
Chain of Matrix metalloproteinase-9 (Homo sapiens) (P14780 whole entry): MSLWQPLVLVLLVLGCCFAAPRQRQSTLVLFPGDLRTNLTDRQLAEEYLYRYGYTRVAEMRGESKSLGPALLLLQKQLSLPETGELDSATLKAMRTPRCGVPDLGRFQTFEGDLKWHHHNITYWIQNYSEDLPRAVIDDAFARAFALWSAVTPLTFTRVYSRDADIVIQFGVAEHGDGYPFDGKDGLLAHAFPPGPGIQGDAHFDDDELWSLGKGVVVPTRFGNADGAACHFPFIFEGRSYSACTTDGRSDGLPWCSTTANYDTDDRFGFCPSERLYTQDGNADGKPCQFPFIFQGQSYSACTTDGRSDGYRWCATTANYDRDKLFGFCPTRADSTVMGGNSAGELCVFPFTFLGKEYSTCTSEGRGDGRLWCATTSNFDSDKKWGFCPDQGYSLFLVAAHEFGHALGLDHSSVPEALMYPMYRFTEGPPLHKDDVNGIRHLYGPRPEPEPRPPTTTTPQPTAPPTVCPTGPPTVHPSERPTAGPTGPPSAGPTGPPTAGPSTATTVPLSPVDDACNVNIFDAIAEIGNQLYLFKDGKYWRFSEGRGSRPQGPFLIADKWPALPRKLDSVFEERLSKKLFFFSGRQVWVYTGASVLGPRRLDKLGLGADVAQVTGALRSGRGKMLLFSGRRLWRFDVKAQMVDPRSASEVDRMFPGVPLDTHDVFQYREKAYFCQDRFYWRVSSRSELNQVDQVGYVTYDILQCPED

[19] = target: Stromelysin-1 (Homo sapiens) (UniProt P08254); test: Inhibition of MMP3 (unknown origin) using (5-FAM/QXLTM) FRET peptide substrate assessed as residual activity at 10 uM incubated for 15 mins prior to substrate addition measured for 2 hrs; procedure, shortened: as §2
Chain of Stromelysin-1 (Homo sapiens) (P08254 100-477 limits assumed): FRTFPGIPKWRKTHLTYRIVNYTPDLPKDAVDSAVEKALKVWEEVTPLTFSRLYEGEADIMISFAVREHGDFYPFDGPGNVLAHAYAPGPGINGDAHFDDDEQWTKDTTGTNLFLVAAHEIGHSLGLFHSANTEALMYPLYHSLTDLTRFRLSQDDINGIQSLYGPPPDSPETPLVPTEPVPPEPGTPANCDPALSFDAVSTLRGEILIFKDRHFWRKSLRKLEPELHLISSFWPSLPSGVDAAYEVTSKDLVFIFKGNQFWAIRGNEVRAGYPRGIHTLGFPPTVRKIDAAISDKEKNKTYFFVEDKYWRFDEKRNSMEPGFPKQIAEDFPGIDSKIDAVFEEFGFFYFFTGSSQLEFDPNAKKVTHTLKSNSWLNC

[20] = target: Angiotensin-converting enzyme (Homo sapiens) (UniProt P12821); test: Inhibition of ACE1 (unknown origin) using MCA-RPPGFSAFK(Dnp) substrate assessed as residual activity at 10 uM incubated for 15 mins prior to substrate addition measured for 2 hrs; procedure, shortened: as §2
[21] = target: Cathepsin K (Homo sapiens) (UniProt P43235); test: Inhibition of Cathepsin K (unknown origin) using Z-GPR-AMC substrate assessed as residual activity at 10 uM incubated for 15 mins prior to substrate addition measured for 2 hrs; procedure, shortened: as §2
[22] = target: Tryptase gamma (Homo sapiens, UniProt Q9NRR2); test: Inhibition of Tryptase gamma1 (unknown origin) using Z-GPR-AMC substrate incubated for 15 mins prior to substrate addition measured for 2 hrs; procedure, shortened: as §1
Chain of Tryptase gamma (Q9NRR2 38-321 limits assumed, other chains not shown): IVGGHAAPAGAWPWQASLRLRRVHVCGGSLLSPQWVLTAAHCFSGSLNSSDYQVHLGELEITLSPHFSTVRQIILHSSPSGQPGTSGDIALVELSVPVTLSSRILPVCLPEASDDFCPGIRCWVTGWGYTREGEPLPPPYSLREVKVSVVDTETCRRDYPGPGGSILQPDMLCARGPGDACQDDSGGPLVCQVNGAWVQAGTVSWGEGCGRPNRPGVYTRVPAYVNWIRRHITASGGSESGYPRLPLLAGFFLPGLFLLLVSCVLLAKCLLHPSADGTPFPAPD

[23] = target: Trypsin (Homo sapiens, UniProt P07477+P07478+P35030); test: Inhibition of Trypsin (unknown origin) using H-D-CHA -Ala-Arg-AMC.2AcOH substrate incubated for 15 mins prior to substrate addition measured for 2 hrs; assay type: protein assay; procedure, shortened: as §1
[24] = Inhibition of Proteinase K (unknown origin) using H-D-CHA -Ala-Arg-AMC.2AcOH substrate incubated for 15 mins prior to substrate addition measured for 2 hrs; design: species or system Homo sapiens; procedure, shortened: as §1
[25] = target: T1, Neutrophil elastase (Homo sapiens) (UniProt P08246); conditions: BEAS2B, 10 uM
T1 sequence (whole entry): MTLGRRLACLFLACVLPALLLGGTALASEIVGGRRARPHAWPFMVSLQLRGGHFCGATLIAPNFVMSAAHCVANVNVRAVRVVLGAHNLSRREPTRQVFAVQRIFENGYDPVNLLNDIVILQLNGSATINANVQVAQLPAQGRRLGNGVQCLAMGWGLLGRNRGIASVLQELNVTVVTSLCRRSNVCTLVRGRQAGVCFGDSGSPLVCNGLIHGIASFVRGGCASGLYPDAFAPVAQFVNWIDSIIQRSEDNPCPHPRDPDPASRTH

C/C=C1\NC(=O)[C@@H](NC(=O)[C@@H](NC(=O)[C@@H](COS(=O)(=O)[O-])OC)C(C)C)[C@@H](C)OC(=O)[C@H]([C@H](C)CC)NC(=O)[C@H](Cc2ccccc2)N(C)C(=O)[C@H](Cc2ccccc2)N2C(=O)[C@H](CC[C@H]2O)NC1=O.[Na+] [Symplostatin 5]
< 5: pIC50 [24]
active: inhibition [25]
> 5: pIC50 [10] | pIC50 [23]
50%: Activity [5]
100%: Activity [1] | Activity [2] | Activity [3] | Activity [4] | Activity [6] | Activity [7] | Activity [8] | Activity [12] | Activity [13] | Activity [14] | Activity [15] | Activity [16] | Activity [17] | Activity [18] | Activity [19] | Activity [20] | Activity [21]
< 10 µM: IC50 [9] | IC50 [11] | IC50 [22]
